System: MS2 coat protein
Assay: apparent Kd, MS2 coat protein; higher = weaker binding; RNA-MaP array; FMN 200 µM where present
Outline: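 The apparent Kd is reported as the median of filtered per-cluster binding-curve fits. To get these curves, designs transcribed by stalled E. coli RNA polymerase on Illumina sequencing-chip clusters were titrated with SNAP-549-labelled MS2 coat protein from 0.7 or 1.5 nM, doubling to 3 µM. Titrations were run without and then with constant ligand in 100 mM Tris-HCl pH 7.5, 80 mM KCl, 4 mM MgCl2, BSA, DTT, yeast tRNA and Tween-20, and green signal was normalised to red-channel RNA signal and control-cluster median Fmax.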

[1] = designed as: ON switch for flavin mononucleotide, no ligand
[2] = ligand present: flavin mononucleotide, designed as: ON switch for flavin mononucleotide
[3] = designed as: OFF switch for flavin mononucleotide, no ligand
[4] = ligand present: flavin mononucleotide, designed as: OFF switch for flavin mononucleotide

Sequence	apparent Kd [1] [nM]	apparent Kd [2] [nM]	apparent Kd [3] [nM]	apparent Kd [4] [nM]
GUAGCAUACCGAGGAUAUUCAUUACAUGAGGAUCACCCAUGUUUUAUAGGCCGAUUACGGCCUUGGGAGAAGGCGGAAUGCUAC	14.8	11.1		
UGAAAUCAUGUAGGAUAUGCAUGGCGAAGCUACGCAGAAGGACAUGAGGAUCACCCAUGUUCUGGCUACCGGAUACGGUGGCAA			22	105
AAUAACAGAGGAUAUACUGUUUUAUGUGUUUGUUGUUUUGAACAUGAGGAUCACCCAUGUAGAAGGCUGAUUAA			35.3	33.5
UGAUAGGACAGAGGAUAUACGUGCUGGAGAUACUAGCAAAGUAUCUCGACAUGAGGAUCACCCAUGUAGAAGGCUGUCCUAUCU			25.2	89.4
UUAUAAAGUGUGAGGAUAUGCUGGUCCUUGGAUCAGCAGAAGGCACAUGAGGAUCACCCAUGUAAUAUAUUUUU			89.8	309
UGUCCAUAGCAGAAGGCAUGUCAAAAGACAUGAGGAUCACCCAUGUAAACAUGAGGAUAUGCUAUGGACUAAGAGCGAAAGCUC			8.57	5.66
AACAACCUAGGAUAUACAUGAGGAUCACCCAUGUUACUACUGGGUAAUCCCAAUUCGAGUAGAAGGAGGAUCAA			47.7	87
GCACGGUAUGUAGGAUAUGCAUAGCAUUGCUAUGCAGAAGGACAUGAGGAUCACCCAUGUAUGUAUUCCAUACUAAUCCCGUGU			5.55	5.2
GUACUUGUGCAGAAGGGCAUUGAAUUAGGUUUUUAGGUUGAUCAGAAAUGCAGGAUAUGUUAAACAUGAGGAUCACCCAUGUAC	66.3	13.7		
AGAAAGGAAGGAUAUACAAGAAAGCUGGGCAACGUCUCAGAACAUGAGGAUCACCCAUGUAGAAGGUCCAGGAA			25.2	34.3
GUACUCAUGUAAGGAUAUGCAGCCGUUUCGGCUGCAGAAGGUACUAUAAUACAUGAGGAUCACCCAUGUCUCUCGCAUUGCGAG	465	98.4		
GCUGGUCGAGGAUAUGCAAUCGUGCUUCGGCACGUAAGAUCACAUGAGGAUCACCCAUGUAGAAGGCGACCAGC			19.5	74
AUUGUAGUUGUGAGGAUAUCGUUGAUUUUUUGAAACGAGAAGGCACAUGAGGAUCACCCAUGUUAGUUGUUGGU			84	212
AUCAGCUCGUCAGGAUAUACGUCAUUGCGUCAGCAGUGUGGUAAGAUCACAUGAGGAUCACCCAUGUAGAAGGGACGAGCUGAU			13.9	286
CUGAGCUGAGGAUAUACAUGAGGAUCACCCAUGUGUUCCAGCUUGCGUACAGGCAGAUGUAGAAGGCAGUUCGG			41.4	102
GGCGUGUGAGGAUAUCUGAUGUCUAACUUCGGUUAGACAUCAGAGAAGGCACAUGAGGAUCACCCAUGUCCGCC			67.5	61.9
GCGUAAAAUGUAGGAUAUGACACAGGAAACUGGUCAGAAGGACAUGAGGAUCACCCAUGUAAAAUGUUCAAGAAUAACUCAUGC				172
UUACUCAUGUAAGGAUAUGCAGCCGCUUCGGCUGCAGAAGGUACUAUAAUACAUGAGGAUCACCCAUGUCUUUUUAAUUUAGAC	82.7	36.5		
CAGAAGUCAGGAUAUCCUGCUCGUCACUUGCGUGAUGAGUAGGAGAAGGGACAUGAGGAUCACCCAUGUAAAGU			68.9	95
UUAUUAUAUGUAGGAUAUGCAUAUUAUUAUUAUGCAGAAGGACAUGAGGAUCACCCAUGUAUGUUGUUAUUAUAUAUUAUAUAU			25.2	34.5
AACAAUCUAUCUGAGGAUAUCAUGAAAAAAACAUGAGGAUCACCCAUGUGCAGGAAAACUGCAUAUGAGAAGGCAGAUAGAUUGU	603	26.2		
UAGAAGUCAGGAUAUGCAUGGCGGGACUUGCGUCGUGGCGUGCAGAAGGGACAUGAGGAUCACCCAUGUAAAGC			49	43
GGCUACGUUUCGUAGCAGCUAGGUGAGGAUAUUCAAUUUUUCACAUGAGGAUCACCCAUGUAUGUGAAGAAGGCGCCUAGAAAU	11.8	5.04		
AAUAGGGUCGUAAUAGCUAGCACAUGAGGAUCACCCAUGUACAGAAGGCGAGCCAAGGCGGCAAUCGAGGAUAUGUAGCAGGGU			19.5	29.9

Sequence	apparent Kd [1] [nM]	apparent Kd [2] [nM]	apparent Kd [3] [nM]	apparent Kd [4] [nM]
AAUUAUUGAUGAGGAUAUUGUGGUGAAACACCACAAGAAGGCAUUAUACACAUGAGGAUCACCCAUGUGAGCCUGAUGCAUAUA			17.3	28.9
GUGUAGUCAGGAUAUACAUAGGAAGAGAAUAUAAUAUAAGUACAUGAGGAUCACCCAUGUAGAAGGGACAGUGU			35.3	39.9
UUGGAAAACAUGAGGAUCACCCAUGUGAAGCCGGCUAGUACACAGGAUAUCCAGAACGCCGAGUUGGAGAAGGGUGAUCAGUCG	38	80.4		
GGUUGGCGAGGAUAUACAUGAGGAUCACCCAUGUGGUCCUAAGAUAAAAUAGACCUUUGUAGAAGGCGCGGGUC			136	122
UUUAUGUCAGGAUAUGAGUCGUAGAACAAUAGUACUACGUCUCAGAAGGGACAUGAGGAUCACCCAUGUGCCUC			40.4	316
UUAGAGGAUUAAGGAUAUGCAGAGAGAUCAUGCGCGUCGCGCACAUGAGGAUCACCCAUGUAAGAGCAGAAGGUAACUAUGAUC			19.9	18.4
GCCUAGCCCAGGCCCACGGCAUCACAGGAUAUGCCGAUAACAUGAGGAUCACCCAUGUCAACUCCGCAGAAGGGUGAUAUCGUG	174	28.8		
UCAUACGGUGAGGAUAUCUCCACUAAAGUGUGUAGAGAAGGCGCUACAUGAGGAUCACCCAUGUUUAUGGGCAG			376	117
GGAUCUGCAGGAUAUAUAAAAUGGCGUGAUGGAUUGUCUGUACAUGAGGAUCACCCAUGUAGAAGGGCGUUCCA			29.1	58.3
AUGUGCCGGUCAGGAUAUCAACCACAUUGGCCAUGAGAAGGGACAGCACAUGAGGAUCACCCAUGUACACGCUGUGCGGAUGGG			273	122
AACUGCGCAUGAGGAUAUCCCGGACAUGAGGAUCACCCAUGUAAGCACAAGGGAGAAGGCAUGUGCCUCAAUUAGUUCCCACAA	61.9	7.08		
AGCUGUGGCCGAGGAUAUCUAACAAUCCUAACCGAAAUAUAAUCGGACAUGAGGAUCACCCAUGUAGAGAAGGCGGUCUCAGCA			92.4	237
GAUCAACAUGAGGAUCACCCAUGUGAGGAUAUGAUACUAUGUACUUCGGUACAUAGUAUCAGAAGGCAUGUGGA			158	39.4
AAUGCCGUAGGAUAUAUAUGGCAGAUCGCACGUCCUGAAAGACAUGAGGAUCACCCAUGUAGAAGGGCGGAAAC			14.7	17
AAUUUACAUGAGGAUCACCCAUGUCAGGAUAUGGUUUUAUUUUUUUCUUUUUUUGAUUCCAGAAGGGACAGUUA			148	79.6
AAAUAAAUCACAGGAUAUCUAGGGAUACAUGAGGAUCACCCAUGUUUGCAAAGAGAAGGGUGACAGUAUUAUCAGAUCAACAAU	210	38.1		
CUCGAGUGAGGAUAUAUACUUCCAUCAUUUGAGAGAGAAGUAUAGAAGGCACAUGAGGAUCACCCAUGUAUAAA			47.5	69.7
GUCAGCUAGUGAGGAUAUACAACACUGCUUCGGCAGUGUAUUAAGAUCACAUGAGGAUCACCCAUGUAGAAGGCACGAGCUGAU			13.8	273
UUGACAUUCAAGAAGGGUCACUCUACAUGAGGAUCACCCAUGUCUAUGGACAGGAUAUUGAUCGUCACCUGGUUAGCUUUCGGU	770	19		
AGAAGUAUGCAGGAUAUGGGAACCUAUUGACAUUCAGAAGGGCAUACAUGAGGAUCACCCAUGUGGCCUCCCAG			19.3	35.1
GGAGGACGAAACAUGAGGAUCACCCAUGUGUUAUAAUUAAUAUAGGAUAUGUUUAUACUUUUUGGGCAGAAGGAUGAUAAUGCU	21.9	16.9		
GCGCAAAGAUUAUUAUGAAUAAACAUGAGGAUCACCCAUGUAUAGGAUAUCGACUCGAAUAGAGUCGAGAAGGAUACAUAGCGC			22.5	97.1
UUUUAACAUGAGGAUCACCCAUGUGAGGAUAUCGAAAUUUAUAUUUAUAUUUAUAUUUCGAGAAGGCACAUUUU			176	156
CUCGAGUUAGGAUAUUGAACGUAACAAGCGGGAACUCCCGCCAAGAAGGAACAUGAGGAUCACCCAUGUGAAAC			21	21.3

— the EternaBench riboswitch data
